For assay [1], the target named is T1, Angiotensin II receptor (AT-1) type-1 (Rattus norvegicus) (UniProt P29089+P25095). In words: Inhibition of pressor response induced by infusion of angiotensin II in rats, administered perorally. It is filed as functional. In a few lines: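 Sprague-Dawley rats (n = 18-28) dosed by gastric tube in groups; vehicle water or water with 2 equiv NaOH; controls given water. At 50 min rats anaesthetised, pithed, ventilated, with carotid and jugular catheters. At 1 h post-dose AII 0.75 μg/kg iv given.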

In assay [2] the target is T1, Angiotensin II receptor (AT-1) type-1 (Rattus norvegicus). In words: Inhibition of pressor response induced by infusion of AII in rats when dose is administered intravenously. It is filed as functional. In a few lines:
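Normotensive Sprague-Dawley pithed rats (n = 4), BP recorded by carotid catheter. AII 0.75 μg/kg injected via jugular vein; three control responses taken. Each later AII challenge followed, by 5 min, an iv injection of antagonist at increasing doses, in water or water with 2 equiv NaOH.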

In assay [3] the target is T2, Angiotensin II receptor (AT-1) type-1 (Rattus norvegicus, UniProt P29089+P25095).
T2 sequence (P29089 whole entry): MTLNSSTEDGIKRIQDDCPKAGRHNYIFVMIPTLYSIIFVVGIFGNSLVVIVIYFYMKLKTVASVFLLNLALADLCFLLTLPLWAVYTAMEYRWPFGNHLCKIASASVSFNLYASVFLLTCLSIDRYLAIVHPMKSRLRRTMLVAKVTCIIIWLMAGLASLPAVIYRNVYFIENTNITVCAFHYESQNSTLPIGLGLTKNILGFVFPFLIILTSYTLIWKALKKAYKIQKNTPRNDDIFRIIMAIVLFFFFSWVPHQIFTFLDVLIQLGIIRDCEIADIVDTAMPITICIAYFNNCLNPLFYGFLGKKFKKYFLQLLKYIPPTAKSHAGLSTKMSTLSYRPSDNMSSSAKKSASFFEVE
T2 sequence (P25095 whole entry): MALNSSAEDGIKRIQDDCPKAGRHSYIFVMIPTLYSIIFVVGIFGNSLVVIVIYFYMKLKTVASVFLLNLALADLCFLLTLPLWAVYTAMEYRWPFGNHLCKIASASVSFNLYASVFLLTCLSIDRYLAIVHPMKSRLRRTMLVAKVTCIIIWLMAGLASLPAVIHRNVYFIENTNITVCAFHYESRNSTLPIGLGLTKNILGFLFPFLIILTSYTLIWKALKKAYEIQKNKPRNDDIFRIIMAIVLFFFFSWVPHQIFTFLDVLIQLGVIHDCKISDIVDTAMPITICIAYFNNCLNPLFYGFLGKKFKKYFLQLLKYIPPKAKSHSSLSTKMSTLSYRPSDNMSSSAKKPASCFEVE
In words: Specific binding inhibition of [125I]AII to Angiotensin II receptor, type 1 in rat liver membrane. It is filed as cell membranes.

24 compounds from ChEMBL document CHEMBL1128415 (J Med Chem, 1995) can be followed below.

What is called IC50 is the concentration that inhibits the measured activity by half. Read a high IC50 as a need for much substance.

The structures appear in SMILES notation.

Turning to `CCCCc1nc(Sc2ccccc2)c(C(=O)O)n1Cc1ccc(-c2ccccc2S(=O)(=O)NC(=O)NCCC)cc1`, the figures for the ID50 in assay [1] and in assay [2] were more than 10 mg/kg and 0.67 mg/kg, respectively. For the same compound, the IC50 in assay [3] is 300 pM.
`CCCCc1nc(SCSC)c(C(=O)O)n1Cc1ccc(-c2ccccc2S(=O)(=O)NC(=O)NCCC)cc1` yielded an ID50 in assay [1] of 2.75 mg/kg. In assay [3], this compound yielded an IC50 of 200 pM.
Take `CCCCc1nc(SC)c(C(=O)OCC)n1Cc1ccc(-c2ccccc2S(=O)(=O)NC(=O)NCCC)cc1`: the ID50 in assay [1] is 1.13 mg/kg; in assay [2] it was 0.08 mg/kg. For the same compound, the IC50 in assay [3] is 400 pM.
The corresponding values for `CCCCc1nc(SCCCO)c(C(=O)O)n1Cc1ccc(-c2ccccc2S(=O)(=O)NC(=O)NCCC)cc1` are 5.74 mg/kg, 0.11 mg/kg and 200 pM.
With `CCCCc1nc(SC)c(C(=O)NC(C)=O)n1Cc1ccc(-c2ccccc2S(=O)(=O)NC(=O)NCCC)cc1`, the ID50 in assay [1] was determined as 3.01 mg/kg; in assay [2], 0.09 mg/kg. In assay [3], this compound had an IC50 of 1700 pM.
On to `CCCCc1nc(SC)c(C(=O)O)n1Cc1ccc(-c2ccccc2S(=O)(=O)NS(=O)(=O)C(F)(F)F)cc1`, for which the ID50 in assay [2] was determined as 1.45 mg/kg. Besides, in assay [3], the IC50 came to 800 pM.
The compound `CCCCc1nc(SC)c(C(=O)OCC)n1Cc1ccc(-c2ccccc2S(=O)(=O)N(C)C(=O)NCCC)cc1` gave an IC50 in assay [3] of 78000 pM.
The same measure, in the same setting: in the case of `CCCNC(=O)NS(=O)(=O)c1ccccc1-c1ccc(Cn2c(CC)nc(SC)c2C(=O)O)cc1` it was 1300 pM.
With `CCCCc1nc(SC)c(C(=O)O)n1Cc1ccc(-c2ccccc2S(=O)(=O)NC(=O)NCc2cccnc2)cc1`, in assay [3], the IC50 is 900 pM.
`CCCCc1nc(SC)c(C(=O)O)n1Cc1ccc(-c2ccccc2S(=O)(=O)NC(=O)NCC)cc1`: the ID50 came out at 1.12 mg/kg in assay [1] and 0.17 mg/kg in assay [2].
`CCCCc1nc(SC)c(C(=O)O)n1Cc1ccc(-c2ccccc2S(=O)(=O)/N=C(/S)NCCC)cc1` registered an ID50 in assay [2] of 1.15 mg/kg. The same compound registered an IC50 in assay [3] of 2100 pM.
For `CCCCNC(=O)NS(=O)(=O)c1ccccc1-c1ccc(Cn2c(CCCC)nc(SC)c2C(=O)O)cc1`, the ID50 in assay [1] came out at 0.21 mg/kg; in assay [2], 0.09 mg/kg.
Consider `CCCCc1nc(SC)c(C(=O)NS(=O)(=O)c2ccccc2)n1Cc1ccc(-c2ccccc2S(=O)(=O)NC(=O)NCCC)cc1`, for which the ID50 in assay [2] amounted to 1.15 mg/kg. The same compound gave an IC50 in assay [3] of 800 pM.
Regarding `CCCCc1nc(C(=O)O)c(SC)n1Cc1ccc(-c2ccccc2S(=O)(=O)NC(=O)NCCC)cc1`, the IC50 in assay [3] worked out at 103000 pM.
The same measure, in the same setting: in the case of `CCCNC(=O)NS(=O)(=O)c1ccccc1-c1ccc(Cn2c(C)nc(SC)c2C(=O)O)cc1` it was 15000 pM; in that of `CCCCc1nc(SC)c(C(=O)O)n1Cc1ccc(-c2ccccc2S(=O)(=O)NC(=O)OCC=C(C)C)cc1`, 1800 pM; in that of `CCCNC(=O)NS(=O)(=O)c1ccccc1-c1ccc(Cn2c(CCC)nc(SC)c2C(=O)O)cc1`, 200 pM.
The same measure, in the same setting: in the case of `CCCCc1nc(SC)c(C(=O)O)n1Cc1ccc(-c2ccccc2C(=O)NC(=O)NCCC)cc1` it was 114000 pM.
Regarding `CCCCc1nc(SC)c(C(=O)O)n1Cc1ccc(-c2ccccc2S(=O)(=O)NC(=O)c2ccccc2)cc1`, in assay [2], the ID50 amounted to 0.4 mg/kg. The compound also gave an IC50 in assay [3] of 90 pM.
Turning to `CCCNC(=O)NS(=O)(=O)c1ccccc1-c1ccc(Cn2c(C3CC3)nc(SC)c2C(=O)O)cc1`, in assay [3], the IC50 was found to be 7700 pM.
In the case of `CCCCc1nc(Sc2cccs2)c(C(=O)O)n1Cc1ccc(-c2ccccc2S(=O)(=O)NC(=O)NCCC)cc1`, in assay [2], the ID50 came to 2.01 mg/kg. In assay [3], this compound gave an IC50 of 200 pM.
Turning to `CCCCc1nc(SC)c(C(=O)O)n1Cc1ccc(-c2ccccc2S(=O)(=O)NC(=O)NC)cc1`, the ID50 turned out to be 4.94 mg/kg in assay [1] and 0.27 mg/kg in assay [2].
Regarding `CCCCc1nc(SC)c(C(=O)OC(C)(C)C)n1Cc1ccc(-c2ccccc2S(=O)(=O)NC(=O)NCCC)cc1`, the ID50 in assay [2] turned out to be 0.1 mg/kg. This compound also yielded an IC50 in assay [3] of 600 pM.
`CCCCc1nc(SC)c(C(=O)O)n1Cc1ccc(-c2ccccc2S(=O)(=O)NC(=O)N(CC)CC)cc1`: the IC50 in assay [3] is 4700 pM.
